The results in this text go back to ChEMBL document CHEMBL4622830, “Substituted pteridinones as p90 ribosomal S6 protein kinase (RSK) inhibitors: A structure-activity study” (Bioorg Med Chem, 2020).

Calls of active or inactive are those of the source. The calls are words filed in the database; no cut-off is given here.

In series [1] the target is Bromodomain-containing protein 4 (Homo sapiens, UniProt O60885). The experiment in a line: Binding affinity to BRD4 bromodomain 1 (unknown origin) by ITC assay. Background: In ITC the heat of successive injections is recorded.
The test system of series [2] is MOLM-13. In words: Antiproliferative activity against human MOLM13 assessed as reduction in cell viability incubated for 72 hrs by MTS assay. Type of series: functional, cell-based. As to conditions: MOLM-13, 72 h. In general terms: Tetrazolium assays rely on reduction of a dye to a coloured formazan, in cell work by metabolically active cells.
The subject of series [3] is MOLM-13. In words: Antiproliferative activity against human MOLM13 assessed as reduction in cell viability incubated for 72 hrs by CellTiter-Glo assay. The format is functional, cell-based. As to conditions: MOLM-13, 72 h. The method in brief:
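CellTiter-Glo viability in MOLM-13 cells seeded at 30,000 per well, treated across 60 µM to 247 nM at 37°C for up to 72 h. Plates equilibrated 30 min at RT, reagent added, shaken 2 min, luminescence read after 10 min. Final DMSO ≤0.5%; n = 3.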
Background: In ATP-based viability assays light output follows the ATP content of the culture.

The test system of series [4] is MOLM-13. The experiment in a line: Antiproliferative activity against human MOLM13 assessed as reduction in cell viability incubated for 72 hrs by CellTox green assay. The format is functional, cell-based. The note with it: MOLM-13, 72 h.
In series [5] the test system is MOLM-13. In words: Antiproliferative activity against human MOLM13 assessed as reduction in cell viability at 0.25 to 60 uM incubated for 24 hrs by CellTox green assay. The format is functional, cell-based. In a few lines:
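Cytotoxicity read by CellTox Green: MOLM-13 cells, 60,000 per well, in medium with CellTox Green dye at 1:500, treated over 60 μM to 247 nM at 37°C. Fluorescence (ex 485/em 520 nm) read at 0, 24, 48 and 72 h.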

Series [6] concerns MOLM-13. The experiment in a line: Antiproliferative activity against human MOLM13 assessed as reduction in cell viability at 0.25 to 60 uM incubated for 24 hrs by MTS assay. The format is functional, cell-based. The method in brief: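 MOLM-13 cells, 60,000 per well, given compound over 60 μM to 247 nM, incubated at 37°C for 24 to 72 h. CellTiter 96 AQueous One (MTS) reagent added for 3 h, formazan absorbance read at 490 nm. EC50 or percentage values derived.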

Series [7] relates to MOLM-13. In words: Antiproliferative activity against human MOLM13 assessed as reduction in cell viability at 0.25 to 60 uM incubated for 24 hrs by CellTiter-Glo assay. Type of series: functional, cell-based. The method in brief: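 MOLM-13 cells, 30,000 per well in medium, treated over 60 μM to 247 nM and held at 37°C for 24 to 72 h. Plates equilibrated 30 min at RT, CellTiter-Glo reagent added, shaken 2 min, luminescence read after 10 min at rt. n = 3.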

The subject of series [8] is MOLM-13. In words: Antiproliferative activity against human MOLM13 assessed as reduction in cell viability at 60 uM incubated for 72 hrs by MTS assay. The format is functional. The note with it: MOLM-13, 72 h, read-out: GI.
Series [9] deals with T1, Ribosomal protein S6 kinase alpha-3 (Homo sapiens, UniProt P51812). The experiment in a line: Inhibition of RSK2 (unknown origin).
The target in series [10] is Ribosomal protein S6 kinase alpha-2 (Homo sapiens, UniProt Q15349). In words: Inhibition of RSK3 (unknown origin).
The target of series [11] is Ribosomal protein S6 kinase alpha-1 (Homo sapiens, UniProt Q15418). In words: Inhibition of RSK1 (unknown origin).
In series [12] the test system is HEK293. The experiment in a line: Cytotoxicity in HEK293 cells assessed as reduction in cell viability. Type of series: cell-based. As to conditions: human.
The target of series [13] is T1, Ribosomal protein S6 kinase alpha-3. The experiment in a line: Inhibition of full length human GST-tagged RSK2 using Ulight-rpS6 as substrate incubated for 1 hr in presence of ATP by TR FRET assay.
The target is the same in series [14]. The experiment in a line: Inhibition of full length human GST-tagged RSK2 using Ulight-rpS6 as substrate at 10 uM incubated for 1 hr in presence of ATP by TR FRET assay. The method in brief:
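Recombinant RSK2 at 500 pM final with 250 nM ULight-rpS6 (Ser235/236) substrate and 3 μM ATP, in 50 mM HEPES pH 7.5, 10 mM MgCl2, 1 mM EGTA, 2 mM DTT, 0.01% Tween 20. DMSO ≤0.5%. Ran 1 h at room temperature, stopped with 10 mM EDTA. Eu anti-phospho antibody (2 nM) TR-FRET, 665/615 nm ratio read.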

T1 sequence (P51812 whole entry): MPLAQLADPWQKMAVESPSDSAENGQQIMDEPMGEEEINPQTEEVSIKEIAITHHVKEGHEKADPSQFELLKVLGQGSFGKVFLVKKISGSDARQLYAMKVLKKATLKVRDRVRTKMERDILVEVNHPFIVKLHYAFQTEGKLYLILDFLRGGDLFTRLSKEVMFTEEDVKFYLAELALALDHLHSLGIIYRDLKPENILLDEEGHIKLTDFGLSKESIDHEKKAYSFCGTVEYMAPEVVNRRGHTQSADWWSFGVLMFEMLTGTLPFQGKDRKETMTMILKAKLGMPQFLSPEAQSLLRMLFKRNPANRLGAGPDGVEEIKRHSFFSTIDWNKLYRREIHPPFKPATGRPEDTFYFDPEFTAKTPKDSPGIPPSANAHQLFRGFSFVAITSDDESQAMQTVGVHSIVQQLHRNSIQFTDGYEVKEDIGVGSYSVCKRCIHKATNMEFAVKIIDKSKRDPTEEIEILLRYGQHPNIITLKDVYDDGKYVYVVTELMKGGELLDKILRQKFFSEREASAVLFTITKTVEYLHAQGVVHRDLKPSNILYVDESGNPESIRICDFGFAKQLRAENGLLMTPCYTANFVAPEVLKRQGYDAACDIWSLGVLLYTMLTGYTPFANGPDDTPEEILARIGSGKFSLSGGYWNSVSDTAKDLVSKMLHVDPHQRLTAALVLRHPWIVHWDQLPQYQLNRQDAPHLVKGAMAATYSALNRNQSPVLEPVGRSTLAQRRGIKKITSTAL
Ribosomal protein S6 kinase alpha-2, sequence (Q15349 whole entry): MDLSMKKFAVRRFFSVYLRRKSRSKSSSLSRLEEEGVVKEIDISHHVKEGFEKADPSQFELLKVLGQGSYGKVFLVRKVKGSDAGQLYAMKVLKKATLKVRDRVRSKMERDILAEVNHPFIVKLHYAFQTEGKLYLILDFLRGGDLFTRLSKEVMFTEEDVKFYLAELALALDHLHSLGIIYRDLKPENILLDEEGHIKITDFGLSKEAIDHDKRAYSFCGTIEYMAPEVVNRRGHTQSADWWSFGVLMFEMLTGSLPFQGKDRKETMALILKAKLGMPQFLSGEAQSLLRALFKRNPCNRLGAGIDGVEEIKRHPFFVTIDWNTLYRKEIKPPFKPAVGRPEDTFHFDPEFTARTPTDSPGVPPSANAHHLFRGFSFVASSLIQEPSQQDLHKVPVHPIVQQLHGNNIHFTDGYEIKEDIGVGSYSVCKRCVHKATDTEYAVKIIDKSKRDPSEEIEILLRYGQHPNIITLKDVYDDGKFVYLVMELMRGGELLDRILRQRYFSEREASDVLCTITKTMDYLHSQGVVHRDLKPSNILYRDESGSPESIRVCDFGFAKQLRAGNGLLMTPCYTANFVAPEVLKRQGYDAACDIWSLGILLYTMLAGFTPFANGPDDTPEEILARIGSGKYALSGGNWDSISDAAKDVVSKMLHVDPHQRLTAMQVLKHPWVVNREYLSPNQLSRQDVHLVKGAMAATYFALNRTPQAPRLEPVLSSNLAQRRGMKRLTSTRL
Ribosomal protein S6 kinase alpha-1, sequence (Q15418 whole entry): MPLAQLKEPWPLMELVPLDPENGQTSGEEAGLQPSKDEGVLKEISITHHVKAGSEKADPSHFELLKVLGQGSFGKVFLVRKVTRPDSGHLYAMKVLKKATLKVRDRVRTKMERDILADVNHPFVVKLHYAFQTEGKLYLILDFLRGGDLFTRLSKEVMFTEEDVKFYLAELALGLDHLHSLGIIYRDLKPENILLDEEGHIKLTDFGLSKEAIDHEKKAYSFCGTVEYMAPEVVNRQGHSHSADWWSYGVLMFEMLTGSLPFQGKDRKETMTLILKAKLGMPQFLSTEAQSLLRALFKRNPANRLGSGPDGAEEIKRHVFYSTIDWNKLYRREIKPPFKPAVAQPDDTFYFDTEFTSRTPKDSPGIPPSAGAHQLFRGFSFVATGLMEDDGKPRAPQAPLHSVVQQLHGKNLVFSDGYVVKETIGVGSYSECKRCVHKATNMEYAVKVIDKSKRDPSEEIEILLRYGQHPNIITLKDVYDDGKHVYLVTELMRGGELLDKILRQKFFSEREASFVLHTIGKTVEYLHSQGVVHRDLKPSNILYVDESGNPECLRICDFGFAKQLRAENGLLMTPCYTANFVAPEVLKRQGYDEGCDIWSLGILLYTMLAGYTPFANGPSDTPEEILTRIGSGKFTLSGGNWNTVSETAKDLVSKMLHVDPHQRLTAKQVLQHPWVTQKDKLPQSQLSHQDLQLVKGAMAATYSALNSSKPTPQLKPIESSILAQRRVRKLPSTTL

In turn, `CC(C)CCN1c2nc(Nc3cc(F)c(O)c(F)c3)ncc2N(C)C(=O)C1C` (configuration not stated) registered a Kd in series [1] of 3.5 µM. Moreover, the values for the EC50 in series [2], in series [3] and in [4] were 2800 nM, 1.89 µM and 3.41 µM, respectively. Further, the result in series [5], in [6] and in [7] was Active.

With `Oc1c(F)cc(-c2cnccc2-c2ccc(N3CCOCC3)cc2)cc1F`, the inhibition of growth at 60 µM in series [8] was found to be 79%. The results for the 50% inhibitory concentration (IC50) in [9], in series [10] and in [11] were 5 nM, 4 nM and 6 nM, respectively. Further, the EC50 in series [3] is 19.1 µM; in [4] it was 23.4 µM. Moreover, the Activity entry in series [12] was “Toxic”.

Turning to `CC(C)CCN1c2nc(Nc3ccc(O)cc3)ncc2N(C)C(=O)C1C` (configuration not stated), in series [13], the concentration for half-maximal inhibition (IC50) is 54.8 nM.

Consider `CC1Nc2nc(Nc3cc(F)c(O)c(F)c3)ncc2NC1=O` (configuration not stated), for which the inhibition in series [14] amounted to 83%.

Turning to `CC(C)CCN1c2nc(Nc3ccc(O)c(Cl)c3)ncc2N(C)C(=O)C1C` (configuration not stated), the IC50 in [13] is 71.5 nM.

On to `CN1CCN(c2ccc(-c3ccncc3-c3cc(F)c(O)c(F)c3)cc2)CC1`, for which the inhibition of growth at 60 µM in [8] was determined as 75%. Besides, the 50% effective concentration (EC50) amounted to 9.71 µM in [3] and 22 µM in series [4]. The Activity entry in series [12] is on record as “Toxic”.

In the case of `Oc1c(F)cc(Nc2ncccn2)cc1F`, the inhibition in [14] was determined as 45%.

On to `Nc1nc(Nc2cc(F)c(O)c(F)c2)ncc1[N+](=O)[O-]`, for which the inhibition in series [14] is 72%.

Consider `CC(C)CCN1c2nc(Nc3cc(F)cc(F)c3)ncc2N(C)C(=O)C1C` (configuration not stated), for which, in series [14], the inhibition was found to be 71%.

For `CC(C)CCN1c2nc(Nc3cc(Br)c(O)c(Br)c3)ncc2N(C)C(=O)C1C` (configuration not stated), the inhibition in series [14] stood at 78%.

With `CC(C)CCN1c2nc(Nc3ccc(O)c(F)c3)ncc2N(C)C(=O)C1C` (configuration not stated), in [13], the IC50 is 25.4 nM. For the same molecule, the EC50 in series [2] is 1690 nM; in series [3], 0.87 µM; in series [4], 3.16 µM.

Consider `CC(C)CCN1CC(=O)N(C)c2cnc(Nc3ccc(O)c(F)c3)nc21`, for which, in [13], the IC50 was 24.7 nM.

Regarding `CC(C)CCN1CC(=O)Nc2cnc(Nc3ccc(O)c(F)c3)nc21`, in series [13], the IC50 was 38.3 nM. The EC50 in series [2] stood at 4390 nM; in series [3], 2.23 µM; in series [4], 4.64 µM.

Consider `CC(C)CCN1c2nc(Nc3ccc(CO)cc3)ncc2N(C)C(=O)C1C` (configuration not stated), for which, in [13], the IC50 worked out at 739 nM.

For `CC(C)CCN1c2nc(Nc3ccc(O)c(Br)c3)ncc2N(C)C(=O)C1C` (configuration not stated), the half-inhibitory concentration (IC50) in [13] stood at 141 nM.

As to `Nc1cnc(Nc2cc(F)c(O)c(F)c2)nc1N`, in series [14], the inhibition worked out at 38%.

With `CC(C)CCN1CC(=O)N(C)c2cnc(Nc3cc(F)c(O)c(F)c3)nc21`, the 50% inhibitory concentration (IC50) in series [13] was determined as 17.6 nM. The values for the EC50 in series [2], in [3] and in series [4] were 2710 nM, 1.67 µM and 4.54 µM, respectively.

For `CC(C)CCN1CC(=O)Nc2cnc(Nc3cc(F)c(O)c(F)c3)nc21`, the half-inhibitory concentration (IC50) in series [13] was 23.4 nM. In addition, the figures for the EC50 in [2], in series [3] and in series [4] were 6820 nM, 6.2 µM and 6.85 µM, respectively.

In the case of `CC(C)CCN1c2nc(Nc3cc(F)c(O)c(F)c3)ncc2NC(=O)C1C` (configuration not stated), the inhibition of growth at 60 µM in series [8] was 56%. For the same molecule, in series [13], the IC50 is 18.2 nM. Also, the results for the concentration for a half-maximal effect (EC50) in series [3] and in series [4] were 17.4 µM and 18.1 µM, respectively. Further, in [12], the Activity result is “Toxic”.

On to `CC(C)CCN1c2nc(Nc3cc(Cl)c(O)c(Cl)c3)ncc2N(C)C(=O)C1C` (configuration not stated), for which the inhibition in [14] was 83%.

Regarding `COc1c(F)cc(Nc2ncc3c(n2)N(CCC(C)C)C(C)C(=O)N3C)cc1F` (configuration not stated), the inhibition in series [14] is 43%.

In general, Kd refers to the constant that tells how readily two partners part at equilibrium. The EC50 is the concentration at which the effect is half-maximal. Usually IC50 stands for the concentration needed to halve the response being measured. The inhibition is the share of the control response that was lost under treatment.
